Measurements of several laboratories.
Compare with care: the assays were run in different laboratories.

COc1cc2c(cc1OC)-c1cc3ccc(OC)c(OCCN)c3c[n+]1CC2 — IC50 (PC-9; cell growth or viability; MTT; 72 h): > 80000 nM
NC(=O)c1ccncc1 — IC50 (DH82; NO release; inhibitor; Griess; 24 h; LPS-stimulated): > 200000 nM
CCCOc1nc(-c2cccc(O)c2)cc(-c2cc3cc(Cl)ccc3nc2N2CCOCC2)c1C#N — IC50 (NFS-60; cell growth or viability; MTT; 72 h): 244 nM
Cc1c(C(=O)O)ccc2c3n(nc12)[C@@H]1[C@H](C3)N(CC2CC2)[C@@]2(C(=O)Nc3cc(Cl)ccc32)[C@H]1c1cccc(Cl)c1F — IC50 (SK-OV-3; cell growth or viability; ATP luminescence): > 50000 nM
O=C(CCO)NCc1ccccc1 — IC50 (DH82; PGE2 release; inhibitor; ELISA; 24 h; LPS-stimulated): 49400 nM
CC(C)c1ccccc1[C@@H]1CCCN1C1CC2(CCN(c3ccc(C(=O)NS(=O)(=O)c4ccc(NC[C@H]5CC[C@](C)(O)CC5)c([N+](=O)[O-])c4)c(Oc4cnc5[nH]ccc5c4)c3)CC2)C1 — IC50 (DOHH-2; cell growth or viability; ATP luminescence; 48 h): 6.5 nM
COc1cc2c3c(n(CCCn4ccnc4)c(=O)c2cc1OC)-c1nc2c(cc1C3=O)OCO2 — IC50 (Raji; cell growth or viability; MTS; 72 h): 204 nM
C=C(F)C(=O)N1CCN(c2nc(OC[C@@H]3CCCN3C)nc3c2CCN(c2cccc4cccc(Cl)c24)C3)C[C@@H]1CC#N — IC50 (PC-9; cell growth or viability; ATP luminescence): 2010 nM
Nc1n[nH]c2nc(-c3cccc(O)c3)cc(-c3cc4cc(Cl)ccc4nc3N3CCOCC3)c12 — IC50 (NFS-60; cell growth or viability; MTT; 72 h): 160 nM
CN1Cc2c(N)cccc2C(=O)N1C1CCC(=O)NC1=O (stereo not shown) — IC50 (NCI-H929; cell growth or viability; CCK-8; 96 h): < 330 nM
COc1ccc(-c2cc(-c3cc(OC)ccc3OC)c3c(=O)[nH]c(=O)[nH]c3n2)cc1 — IC50 (HCT-116; cell growth or viability; MTT; 48 h): 11800 nM
O=C(CCNNC(=O)c1ccncc1)NCc1ccccc1 — IC50 (DH82; NO release; inhibitor; Griess; 24 h; LPS-stimulated): > 200000 nM
COc1cc2c3c(n(CCCN4CCOCC4)c(=O)c2cc1OC)-c1nc2c(cc1C3=O)OCO2 — IC50 (Raji; cell growth or viability; MTS; 72 h): 374 nM
NCCC(=O)NCc1ccccc1 — IC50 (DH82; PGE2 release; inhibitor; ELISA; 24 h; LPS-stimulated): 122000 nM
COc1ccc(-c2cc(-c3ccccc3Cl)c3c(=O)n(C)c(=O)n(C)c3n2)cc1 — IC50 (HCT-116; cell growth or viability; MTT; 48 h): 14100 nM
CCOc1nc(-c2cccc(O)c2)cc(-c2cc3cc(Cl)ccc3nc2N2CCOCC2)c1C#N — IC50 (NFS-60; cell growth or viability; MTT; 72 h): 113 nM
COCCC(=O)NCc1ccccc1 — IC50 (DH82; PGE2 release; inhibitor; ELISA; 24 h; LPS-stimulated): 126000 nM
CCNCCCn1c2c(c3cc(OC)c(OC)cc3c1=O)C(=O)c1cc3c(nc1-2)OCO3 — IC50 (Raji; cell growth or viability; MTS; 72 h): 125 nM
CCCOc1nc(-c2cccc(O)c2)cc(-c2cc3cc(OC)ccc3nc2N2CCOCC2)c1C#N — IC50 (NFS-60; cell growth or viability; MTT; 72 h): 64.6 nM
